From ChEMBL document CHEMBL2396604, “Synthesis and structure activity relationship of tetrahydroisoquinoline-based potentiators of GluN2C and GluN2D containing N-methyl-D-aspartate receptors” (J Med Chem, 2013)
The source made the active and inactive calls. The rule behind the calls is not given here.

Columns and labels:
[1] = biological target: Glutamate NMDA receptor; Grin1/Grin2c (Rattus norvegicus, UniProt P35439+Q00961); experiment: Activity at rat recombinant GluN1/GluN2C receptor assessed as potentiation of glycine/glutamate-induced activation by two-electrode voltage clamp technique; format: protein-complex assay
Glutamate NMDA receptor; Grin1/Grin2c, sequence (Q00961 whole entry, other chains not shown): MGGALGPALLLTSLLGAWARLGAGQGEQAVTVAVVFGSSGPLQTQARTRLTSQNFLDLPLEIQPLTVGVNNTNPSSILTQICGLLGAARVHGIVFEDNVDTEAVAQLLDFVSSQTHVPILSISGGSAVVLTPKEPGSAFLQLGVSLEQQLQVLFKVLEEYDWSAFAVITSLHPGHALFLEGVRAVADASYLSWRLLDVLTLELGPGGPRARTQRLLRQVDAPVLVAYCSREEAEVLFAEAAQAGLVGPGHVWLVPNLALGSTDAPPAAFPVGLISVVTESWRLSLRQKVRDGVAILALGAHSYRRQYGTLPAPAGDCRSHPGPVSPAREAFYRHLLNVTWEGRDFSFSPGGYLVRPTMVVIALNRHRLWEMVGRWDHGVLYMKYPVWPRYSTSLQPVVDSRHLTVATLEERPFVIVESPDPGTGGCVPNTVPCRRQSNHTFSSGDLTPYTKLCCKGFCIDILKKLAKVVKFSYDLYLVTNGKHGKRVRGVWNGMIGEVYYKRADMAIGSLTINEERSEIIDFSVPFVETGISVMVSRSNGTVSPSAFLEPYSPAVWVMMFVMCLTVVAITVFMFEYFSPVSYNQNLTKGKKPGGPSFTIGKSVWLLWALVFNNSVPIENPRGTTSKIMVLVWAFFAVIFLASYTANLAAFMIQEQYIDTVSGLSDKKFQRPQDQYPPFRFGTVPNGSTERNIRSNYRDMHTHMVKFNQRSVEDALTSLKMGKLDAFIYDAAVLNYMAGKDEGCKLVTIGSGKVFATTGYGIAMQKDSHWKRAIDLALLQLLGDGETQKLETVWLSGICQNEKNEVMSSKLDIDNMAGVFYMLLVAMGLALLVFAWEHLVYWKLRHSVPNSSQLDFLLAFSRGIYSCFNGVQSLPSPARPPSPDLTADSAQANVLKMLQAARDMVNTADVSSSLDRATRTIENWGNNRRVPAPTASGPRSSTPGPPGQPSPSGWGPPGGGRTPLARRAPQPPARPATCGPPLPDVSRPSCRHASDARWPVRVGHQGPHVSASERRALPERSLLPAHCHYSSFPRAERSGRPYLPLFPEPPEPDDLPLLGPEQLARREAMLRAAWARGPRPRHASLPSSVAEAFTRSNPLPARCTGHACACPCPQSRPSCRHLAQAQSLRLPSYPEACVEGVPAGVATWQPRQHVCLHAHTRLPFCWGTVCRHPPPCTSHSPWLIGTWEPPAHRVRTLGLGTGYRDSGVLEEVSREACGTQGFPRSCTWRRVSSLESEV

[2] = biological target: Ionotropic glutamate receptor NMDA 1/2D (Rattus norvegicus, UniProt P35439+Q62645); experiment: Activity at rat recombinant GluN1/GluN2D receptor assessed as potentiation of glycine/glutamate-induced activation by two-electrode voltage clamp technique; format: protein-complex assay
Ionotropic glutamate receptor NMDA 1/2D, sequence (Q62645 whole entry, other chains not shown): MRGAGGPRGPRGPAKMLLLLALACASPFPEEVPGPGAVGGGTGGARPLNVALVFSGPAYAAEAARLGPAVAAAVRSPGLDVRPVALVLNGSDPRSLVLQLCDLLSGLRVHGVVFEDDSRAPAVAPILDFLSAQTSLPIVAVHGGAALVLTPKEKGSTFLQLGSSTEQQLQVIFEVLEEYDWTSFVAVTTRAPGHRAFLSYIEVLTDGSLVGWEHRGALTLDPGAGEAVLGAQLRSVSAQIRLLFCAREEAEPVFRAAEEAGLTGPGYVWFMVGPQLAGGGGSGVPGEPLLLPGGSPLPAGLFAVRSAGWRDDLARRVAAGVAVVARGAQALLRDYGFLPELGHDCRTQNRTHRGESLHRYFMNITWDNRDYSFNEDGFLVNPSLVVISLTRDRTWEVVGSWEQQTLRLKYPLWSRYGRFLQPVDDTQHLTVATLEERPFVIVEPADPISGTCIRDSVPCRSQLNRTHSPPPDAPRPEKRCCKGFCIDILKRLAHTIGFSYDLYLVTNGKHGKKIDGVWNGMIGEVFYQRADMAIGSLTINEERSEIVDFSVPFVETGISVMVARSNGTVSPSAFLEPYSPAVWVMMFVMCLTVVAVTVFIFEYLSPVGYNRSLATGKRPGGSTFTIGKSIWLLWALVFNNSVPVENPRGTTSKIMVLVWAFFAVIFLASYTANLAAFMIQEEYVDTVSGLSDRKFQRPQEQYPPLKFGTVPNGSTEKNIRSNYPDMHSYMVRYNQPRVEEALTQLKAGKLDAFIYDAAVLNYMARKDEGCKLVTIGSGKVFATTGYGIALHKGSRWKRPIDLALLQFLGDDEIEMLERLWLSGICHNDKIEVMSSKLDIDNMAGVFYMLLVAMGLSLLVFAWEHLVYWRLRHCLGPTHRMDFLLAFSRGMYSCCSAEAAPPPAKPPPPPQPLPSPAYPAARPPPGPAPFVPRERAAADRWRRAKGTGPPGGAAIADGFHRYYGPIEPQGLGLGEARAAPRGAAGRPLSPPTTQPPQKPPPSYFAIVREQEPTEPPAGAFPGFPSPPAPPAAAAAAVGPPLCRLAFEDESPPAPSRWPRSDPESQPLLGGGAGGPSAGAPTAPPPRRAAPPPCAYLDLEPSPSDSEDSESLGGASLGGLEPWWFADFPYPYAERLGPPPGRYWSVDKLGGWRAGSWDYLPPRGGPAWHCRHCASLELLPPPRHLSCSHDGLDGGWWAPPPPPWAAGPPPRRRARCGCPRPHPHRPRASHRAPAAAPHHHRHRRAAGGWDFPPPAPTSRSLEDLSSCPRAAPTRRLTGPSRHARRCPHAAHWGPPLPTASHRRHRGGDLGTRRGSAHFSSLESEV

[3] = biological target: Glutamate receptor 1 (Rattus norvegicus) (UniProt P19490); experiment: Activity at rat recombinant GluA1 receptor expressed in Xenopus oocytes assessed as effect on glutamate-induced response by two-electrode voltage clamp technique; format: cell-based; conditions: Oocyte
Glutamate receptor 1 (Rattus norvegicus), sequence (P19490 whole entry): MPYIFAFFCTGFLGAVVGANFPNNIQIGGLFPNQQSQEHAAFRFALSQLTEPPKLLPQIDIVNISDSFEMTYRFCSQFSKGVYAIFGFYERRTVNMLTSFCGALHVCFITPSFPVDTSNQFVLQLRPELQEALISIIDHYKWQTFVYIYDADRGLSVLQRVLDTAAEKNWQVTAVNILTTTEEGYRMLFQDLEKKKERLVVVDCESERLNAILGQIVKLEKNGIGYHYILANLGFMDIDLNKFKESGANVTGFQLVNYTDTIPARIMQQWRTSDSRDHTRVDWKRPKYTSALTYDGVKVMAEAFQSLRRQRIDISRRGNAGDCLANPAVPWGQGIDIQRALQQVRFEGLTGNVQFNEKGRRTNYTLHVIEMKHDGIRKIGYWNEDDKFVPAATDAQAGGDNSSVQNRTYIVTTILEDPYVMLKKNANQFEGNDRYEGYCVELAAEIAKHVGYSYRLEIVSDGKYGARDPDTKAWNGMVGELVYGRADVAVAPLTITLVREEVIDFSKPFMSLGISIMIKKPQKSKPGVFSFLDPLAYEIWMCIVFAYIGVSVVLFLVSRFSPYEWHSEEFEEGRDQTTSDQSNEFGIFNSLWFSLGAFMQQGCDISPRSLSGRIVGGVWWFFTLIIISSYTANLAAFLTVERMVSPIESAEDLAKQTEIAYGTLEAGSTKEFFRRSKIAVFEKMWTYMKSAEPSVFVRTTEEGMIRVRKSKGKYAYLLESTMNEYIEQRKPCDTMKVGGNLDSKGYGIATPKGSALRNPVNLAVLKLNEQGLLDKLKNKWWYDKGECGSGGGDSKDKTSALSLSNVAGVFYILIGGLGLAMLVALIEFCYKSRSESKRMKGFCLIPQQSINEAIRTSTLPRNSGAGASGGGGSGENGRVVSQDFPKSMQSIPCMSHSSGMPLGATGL
In short: (§1)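 Oocytes injected with 1–5 ng cRNA, kept in Barth's solution at 15°C for 2–5 days. Clamped at -40 mV in 90 NaCl, 1.0 KCl, 0.5 BaCl₂, 0.005 EDTA, 10 HEPES (mM), pH 7.4, 23°C. Receptors activated by 100 µM glutamate with compound co-applied. GluK2 oocytes pretreated with 10 µM concanavalin A for 10 min. DMSO 0.05–0.5% final.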

[4] = biological target: Glutamate NMDA receptor; Grin1/Grin2a (Rattus norvegicus) (UniProt P35439+Q00959); experiment: Activity at rat recombinant GluN1/GluN2A receptor expressed in Xenopus oocytes assessed as potentiation of glycine/glutamate-induced effect at 100 uM by two-electrode voltage clamp technique relative to control; format: cell-based; conditions: Oocyte
In short: (§2)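 Two-electrode voltage clamp of oocytes at -40 mV, 2–5 days after cRNA injection. Bath solution (mM) 90 NaCl, 1.0 KCl, 0.5 BaCl₂, 0.005 EDTA, 10 HEPES, pH 7.4, 23°C. Compound applied with 100 µM glutamate plus 30 µM glycine; DMSO 0.05–0.5% final. Current expressed as percent of response without compound. For GluN2A, some oocytes were pretreated with 50 µM BAPTA-AM for 10 min or injected with K-BAPTA.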

[5] = biological target: Glutamate NMDA receptor; Grin1/Grin2b (Rattus norvegicus) (UniProt P35439+Q00960); experiment: Activity at rat recombinant GluN1/GluN2B receptor expressed in Xenopus oocytes assessed as potentiation of glycine/glutamate-induced effect at 100 uM by two-electrode voltage clamp technique relative to control; format: cell-based; conditions: Oocyte; in short: as §2
[6] = biological target: Glutamate receptor ionotropic, kainate 2 (Rattus norvegicus) (UniProt P42260); experiment: Activity at rat recombinant GluK2 receptor expressed in Xenopus oocytes assessed as effect on glutamate-induced response by two-electrode voltage clamp technique; format: cell-based; conditions: Oocyte; in short: as §1
Glutamate receptor ionotropic, kainate 2 (Rattus norvegicus), sequence (P42260 whole entry): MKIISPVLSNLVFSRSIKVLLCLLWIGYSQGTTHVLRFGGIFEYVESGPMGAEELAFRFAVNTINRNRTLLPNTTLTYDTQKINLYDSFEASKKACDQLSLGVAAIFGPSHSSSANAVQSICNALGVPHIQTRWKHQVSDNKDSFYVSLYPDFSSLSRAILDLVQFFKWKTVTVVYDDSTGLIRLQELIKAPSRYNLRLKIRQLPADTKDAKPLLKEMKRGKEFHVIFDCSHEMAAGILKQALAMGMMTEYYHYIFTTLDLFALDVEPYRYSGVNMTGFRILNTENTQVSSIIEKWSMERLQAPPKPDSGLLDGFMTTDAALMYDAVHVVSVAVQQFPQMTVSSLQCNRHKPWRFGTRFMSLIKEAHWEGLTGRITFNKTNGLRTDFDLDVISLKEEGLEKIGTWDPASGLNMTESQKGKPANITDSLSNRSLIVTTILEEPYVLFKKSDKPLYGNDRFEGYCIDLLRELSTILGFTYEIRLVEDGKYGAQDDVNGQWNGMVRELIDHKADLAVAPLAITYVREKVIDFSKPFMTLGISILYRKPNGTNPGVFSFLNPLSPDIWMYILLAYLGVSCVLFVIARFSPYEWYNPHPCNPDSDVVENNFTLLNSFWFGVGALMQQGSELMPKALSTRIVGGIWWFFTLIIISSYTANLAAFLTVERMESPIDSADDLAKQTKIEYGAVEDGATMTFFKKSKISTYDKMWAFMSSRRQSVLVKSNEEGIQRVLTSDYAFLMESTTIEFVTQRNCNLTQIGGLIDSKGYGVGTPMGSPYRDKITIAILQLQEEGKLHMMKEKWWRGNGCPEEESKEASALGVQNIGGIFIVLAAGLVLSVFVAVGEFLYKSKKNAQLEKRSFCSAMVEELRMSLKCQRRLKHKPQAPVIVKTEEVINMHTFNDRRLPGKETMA

Question: With COc1ccc(OCC2c3cc(OC)c(OC)cc3CCN2C(=O)c2cccc(C)c2)cc1 (racemic) as the molecule, how does the EC50 [1] read?
Answer: The EC50 was 6.2 µM.

Question: What about the EC50 [2] of the same molecule?
Answer: The EC50 was 5.5 µM.

Question: Which EC50 [1] does the source give for COc1ccc(OCC2c3ccc(OC)cc3CCN2C(=O)c2ccccc2)cc1 (racemic) here?
Answer: Its EC50 is 7.5 µM.

Question: What about the EC50 [2] of the same molecule?
Answer: Its EC50 is 5.7 µM.

Question: With COc1ccc(/C=C/C2c3cc(OC)c(OC)cc3CCN2C(=O)c2cccc(Cl)c2)cc1 (racemic) as the molecule, how does the EC50 [1] read?
Answer: The EC50 was 1.1 µM.

Question: And the EC50 [2]?
Answer: Its EC50 is 1.3 µM.

Question: What does the source list for COc1ccc(OCC2c3ccc(OC)cc3CCN2C(=O)c2cccc(C(C)=O)c2)cc1 (racemic)?
Answer: EC50 [1]: 21 µM; EC50 [2]: 32 µM

Question: With COc1cc2c(cc1OC)CN(C(=O)c1ccccc1)CC2 as the molecule, how does the Activity [3] read?
Answer: Its Activity is “inactive”.

Question: COc1ccc(OCC2c3cc(OC)c(OC)cc3CCN2C(=O)c2cccc([N+](=O)[O-])c2)cc1 (racemic) was tested. Which Activity [4] did it give?
Answer: Its Activity is 70%.

Question: And the EC50 [1]?
Answer: Its EC50 is 11 µM.

Question: And the EC50 [2]?
Answer: The EC50 was 13 µM.

Question: Which EC50 [1] does the source give for COc1ccc(OCC2c3cc4c(cc3CCN2C(=O)c2cccc(Br)c2)OCO4)cc1 (racemic) here?
Answer: The EC50 was 3.2 µM.

Question: What about the EC50 [2] of the same molecule?
Answer: Its EC50 is 3.4 µM.

Question: Which EC50 [1] does the source give for COc1ccc(/C=C/C2c3cc(OC)c(OC)cc3CCN2C(=O)c2ccccc2)cc1 (racemic) here?
Answer: Its EC50 is 35 µM.

Question: And the EC50 [2]?
Answer: The EC50 was 35 µM.

Question: What about the Activity [3] of the same molecule?
Answer: Its Activity is “inactive”.

Question: Which EC50 [1] does the source give for COc1ccc(OCC2c3cc(C)c(C)cc3CCN2C(=O)c2cccc(Cl)c2)cc1 (racemic) here?
Answer: The EC50 was 1.4 µM.

Question: And the EC50 [2]?
Answer: Its EC50 is 1.5 µM.

Question: How did the EC50 [2] turn out when COc1ccc(OCC2c3c(cc(OC)cc3OC)CCN2C(=O)c2cccc(Cl)c2)cc1 (racemic) was run?
Answer: Its EC50 is 9.2 µM.

Question: Which results are given for COc1ccc(OCC2c3cc(OC)c(OC)cc3CCN2C(=O)c2cccc(CCl)c2)cc1 (racemic)?
Answer: EC50 [1]: 17 µM; Activity [3]: inactive; Activity [5]: Active

Question: Which results are given for COc1ccc(OCC2c3ccc(OC)cc3CCN2C(=O)c2cccc(Br)c2)cc1 (racemic)?
Answer: EC50 [1]: 2 µM; EC50 [2]: 2.9 µM; Activity [3]: inactive

Question: COc1ccc(OCC2c3cc(OC)c(OC)cc3CCN2C(=O)c2cccc(OC)c2)cc1 (racemic) was tested. Which EC50 [1] did it give?
Answer: Its EC50 is 5.8 µM.

Question: And the EC50 [2]?
Answer: Its EC50 is 12 µM.

Question: And the Activity [5]?
Answer: Its Activity is “Active”.

Question: What does the source list for COc1ccc(OCC2c3cc(OC)c(OC)cc3CCN2C(=O)c2ccccc2)cc1 (racemic)?
Answer: Activity [6]: inactive; EC50 [1]: 12 µM; EC50 [2]: 11 µM; Activity [3]: inactive; Activity [5]: Active

Question: What does the source list for COc1ccc(OCC2c3cc(OC)c(OC)cc3CCN2C(=O)c2cccc(C#N)c2)cc1 (racemic)?
Answer: EC50 [1]: 29 µM; EC50 [2]: 7.7 µM; Activity [3]: inactive

Question: For COc1cc2c(cc1OC)C(COc1ccc(N(C)C)cc1)N(C(=O)c1cccc(Br)c1)CC2 (racemic), which EC50 [1] is on record?
Answer: Its EC50 is 12 µM.

Question: Which results are given for COc1ccc(OCC2c3cc(OC)c(OC)cc3CCN2C(=O)c2cc(Cl)cc(Cl)c2)cc1 (racemic)?
Answer: EC50 [1]: 4.8 µM; EC50 [2]: 1.9 µM; Activity [3]: inactive

Question: With COc1ccc(OCC2c3cc(OC)c(OC)cc3CCN2C(=O)c2cccc(F)c2)cc1 (racemic) as the molecule, how does the Activity [6] read?
Answer: Its Activity is “inactive”.

Question: What about the EC50 [1] of the same molecule?
Answer: Its EC50 is 7.2 µM.

Question: And the EC50 [2]?
Answer: The EC50 was 7 µM.

Question: And the Activity [3]?
Answer: Its Activity is “inactive”.

Question: With COc1ccc(OCC2c3cc(OC)c(OC)cc3CCN2C(=O)c2cccc(Br)c2)cc1 (racemic) as the molecule, how does the Activity [6] read?
Answer: The Activity was “inactive”.

Question: What about the EC50 [1] of the same molecule?
Answer: Its EC50 is 0.9 µM.

Question: What about the EC50 [2] of the same molecule?
Answer: The EC50 was 2.2 µM.

Question: And the Activity [3]?
Answer: Its Activity is “inactive”.

Question: How did the Activity [3] turn out when COc1ccc(OCC2c3ccc(OC)cc3CCN2C(=O)c2cccc(Cl)c2)cc1 (racemic) was run?
Answer: The Activity was “inactive”.

Question: How did the EC50 [1] turn out when COc1ccc(OCC2c3c(cc(OC)cc3OC)CCN2C(=O)c2cccc(Br)c2)cc1 (racemic) was run?
Answer: The EC50 was 9 µM.

Question: And the EC50 [2]?
Answer: Its EC50 is 7.8 µM.

Question: How did the EC50 [1] turn out when COc1ccc(OCC2c3cc(OC)c(OC)cc3CCN2C(=O)c2cccc(Cl)c2Cl)cc1 (racemic) was run?
Answer: The EC50 was 1.4 µM.

Question: Which Activity [4] does the source give for COc1cc2c(cc1OC)CN(C(=O)c1cccc(Br)c1)CC2 here?
Answer: Its Activity is 70%.

Question: Which results are given for COc1ccc(OCC2c3ccc(C)cc3CCN2C(=O)c2cccc(Cl)c2)cc1 (racemic)?
Answer: EC50 [1]: 5 µM; EC50 [2]: 4.7 µM

Question: Which EC50 [1] does the source give for COc1cc2c(cc1OC)C(COc1ccc(N(C)C)cc1)N(C(=O)c1cccc(Cl)c1)CC2 (racemic) here?
Answer: The EC50 was 35 µM.

Question: What does the source list for COc1ccc(OCC2c3c(cc(OC)cc3OC)CCN2C(=O)c2ccccc2)cc1 (racemic)?
Answer: EC50 [1]: 10 µM; EC50 [2]: 14 µM

Question: COc1ccc(OCC2c3ccc(OCc4ccccc4)cc3CCN2C(=O)c2cccc(Cl)c2)cc1 (racemic) was tested. Which EC50 [1] did it give?
Answer: Its EC50 is 0.4 µM.

Question: And the EC50 [2]?
Answer: The EC50 was 0.4 µM.
